Here are results for seven molecules from article PMC8628544 (Developmental cell, 2021).

Where two headings read alike, the source gives them in different places.

The test system of data set [1] is human ESC-derived cardiomyocytes. In words: Cardiomyocyte differentiation of hESCs. The format is cell-based. Conditions: for gene expression in DKO cultures / fraction of TNNT2+ cells in DKO cultures: NR2F1/2 DKO.
Data set [2] concerns NR2F2. Conditions: at high concentrations; ref Kruse et al., 2008; cited from earlier work.
The target in another data set is T1, NR2F1 LBD (Mus musculus, UniProt Q60632).
T1 sequence (Q60632 183-422): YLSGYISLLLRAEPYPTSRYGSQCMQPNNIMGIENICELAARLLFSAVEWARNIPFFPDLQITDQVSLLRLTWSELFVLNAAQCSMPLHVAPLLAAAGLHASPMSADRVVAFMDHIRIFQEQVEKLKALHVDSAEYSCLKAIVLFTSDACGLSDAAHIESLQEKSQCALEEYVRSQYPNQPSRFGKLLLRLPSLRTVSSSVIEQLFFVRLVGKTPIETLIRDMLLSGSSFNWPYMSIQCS
In words: Metabolite pull-down / displacement with FLAG-tagged LBD and LC-MS. The format is binding. Conditions: 500 nM retinoic acid in medium.

The target of another data set is NR2F1/2. The following applies: read-out: Kd for NR2F1/2; ref Kruse et al., 2008; cited from earlier work.
Another data set has as its target T2, RARA LBD (Homo sapiens, UniProt P10276).
T2 sequence (P10276 183-417 limits assumed): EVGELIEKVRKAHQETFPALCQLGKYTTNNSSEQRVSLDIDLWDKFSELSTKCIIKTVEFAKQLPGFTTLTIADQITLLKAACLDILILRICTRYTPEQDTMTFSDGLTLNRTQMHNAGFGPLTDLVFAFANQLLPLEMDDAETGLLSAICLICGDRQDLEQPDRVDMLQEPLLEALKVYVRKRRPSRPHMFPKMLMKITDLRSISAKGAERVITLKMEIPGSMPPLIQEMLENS
Description: Metabolite pull-down with FLAG-tagged control LBD and LC-MS. Type of data set: binding. Conditions: C18+ mode; 500 nM all-trans-retinoic acid in medium; p-value 0.01.

For data set [3], the target named is NR2F1(LBD)-GAL4(DBD) fusion protein (Mus musculus, UniProt Q60632). Description: NR2F1. The format is cell-based. Conditions: Figure S1C.
Chain of NR2F1(LBD)-GAL4(DBD) fusion protein (P04386 1-147 partner limits assumed, one chain of several): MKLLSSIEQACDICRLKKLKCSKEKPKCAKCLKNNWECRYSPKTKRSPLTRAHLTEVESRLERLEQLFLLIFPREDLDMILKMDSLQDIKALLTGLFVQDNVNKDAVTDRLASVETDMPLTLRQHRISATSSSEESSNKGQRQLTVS
For data set [4], the system named is E10.5 embryo cultures of Sptlc2^f/f Cdh5^CreERT2 mice. Description: Rescue experiments using ex-vivo embryo culture. Also noted: species or system mouse. The following applies: 25 nM 1-deoxySO-BSA; 24 hours; 4-OH-TMX. An outline of the steps: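 Embryos were cultured in DMEM-F12 with 15% KSR, N2, Glutamax and Pen-Strep. Medium held 1 µM 4-OH-TMX, 5 µM sphingolipid-precursor-BSA and 25 nM test compound-BSA; controls received vehicle-BSA instead. Culture ran in O2-flushed sealed 50 mL tubes on a roller at 37°C, 5% CO2, for 24 h.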

The subject of the next data set is mouse LECs. Type of data set: cell-based. An outline of the steps: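 LECs were isolated from collagenase D/dispase-digested mouse lymph nodes and grown overnight in semi-synthetic medium (DMEM, Hepes, 1% BSA, ITS-A, 1% FBS) with 1 µM sphingolipid-precursor-BSA. Deletion was induced with 0.5–1 µM 4-OH-TMX. Test compound-BSA (50–100 nM) or vehicle was added, with media renewed daily. At 24 h, cells were fixed and immunostained for NR2F2, Prox1 and […], then imaged by confocal microscopy.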

The target of data set [5] is fluorescein-labeled SRC2-2 peptide. In words: fluorescence polarisation. (In general: Fluorescence polarisation rises when a labelled molecule tumbles more slowly, as on binding a larger partner.)
The target is the same in data set [6]. In words: fluorescence polarisation. This is another data set of the same source.
For data set [7] the target is unchanged. Description: fluorescence polarisation. The source holds these as a separate data set.
Data set [8] relates to NR2F2. Description: NR2F2 reporter activity in HEK-293FT cells. Type of data set: cell-based. The following applies: 1 µM. An outline of the steps: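 HEK-293FT cells plated at 5 x 10^4 per well the day before, then PEI-transfected in antibiotic-free DMEM with 1% FBS. Each well received reporter plasmid, NHR plasmid and a Renilla normalisation plasmid. 24 h after transfection, test compound-BSA complexes diluted in 1% FBS medium were added. Dual luciferase read-out.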

The subject of a further data set is HEK-293FT cells. In words: Cell viability of HEK-293FT cells. Type of data set: cell-based, human. Conditions: 1 µM.
[9] abbreviates: 1 µM from day 1, WT, day 6, bulk RNA-seq.

Turning to `CCCCCCCCCCCCC/C=C/[C@@H](O)[C@@H](N)CO` [D-erythroSO, D-erythro-sphingosine], the “gene expression in DKO cultures” value in data set [1] was “minimally affected”. Also, the “fraction of TNNT2+ cells in DKO cultures” value in [1] (1.5 µM from day 3) is “did not increase”.

As to `CCCCCCCCCCCCC/C=C/[C@@H](O)[C@H](C)N` [1-deoxysphingosine], in [1] (WT, 1.5 µM from day 3, FACS day 9), the “fraction of TNNT2+ cells in WT cultures” value is reported as “increased”. Besides, in data set [1] (WT, day 9), the “number of genes decreased by >2-fold versus vehicle” value was determined as 464 and the “number of genes increased by >2-fold versus vehicle” value came out at 265.

As for `CC1=C(/C=C/C(C)=C/C=C/C(C)=C/C(=O)O)C(C)(C)CCC1` [retinoic acid, all-trans retinoic acid], the “agonist activity on NR2F2” value in the data set on NR2F2 [2] is “weak agonist”. The “metabolites with exact masses detected in the NR2F1 samples” value at NR2F1 LBD was “no such metabolites were detected”. Further, the Kd at NR2F1/2 was 26000 nM. The “enrichment in RARA but not NR2F1 samples” value at RARA LBD is listed as 14.76 fold.

As to `COc1ccc(O)c2ccccc12` [4-methoxy-1-naphthol], the “activity of the NR2F1(LBD)-GAL4(DBD) fusion protein” value in data set [3] is recorded as “inhibited”.

Turning to `CCC/C=C\CCCCCCCCCC[C@@H](O)[C@H](C)N` [1-deoxySO-14Z, 1-deoxysphingosine (14Z)], the “cardiac development in embryo cultures” value in data set [4] was “partially rescued”. Also, the “gene expression in DKO cultures” value in data set [1] was “minimally affected”. For the same molecule, the “fraction of TNNT2+ cells in DKO cultures” value in [1] (1.5 µM from day 3) is “did not increase”. Further, the “number of viable cells in Sptlc2 deleted cultures” value with mouse LECs (4OH-TMX, medium with D-erythroSO, Figure S3C) was “restored”. Moreover, the “other lymphatic endothelial markers (LYVE1 and NR2F2)” value in the data set on mouse LECs (within 24 hours after 4OH-TMX) is “no effects were observed”. Moreover, the “PROX1 levels in LECs” value in the data set with mouse LECs (within 24 hours after 4OH-TMX, versus vehicle) is “partially restored”.

Regarding NR2F1/2-LBD, the Kd in data set [5] was more than 300 nM; in data set [6], 68 nM; in data set [7] it was more than 300 nM.

For `CCCCCCC(=O)CCCCCC/C=C/C[C@@H](O)[C@H](O)[C@@](N)(CO)C(=O)O` [myriocin], the NR2F2 reporter activity result in the data set with NR2F2 [8] is “partially suppress”. Further, the cell viability entry with HEK-293FT cells was “without loss of cell viability”. In data set [1] (setting [9]), the “number of downregulated genes versus vehicle” value was found to be 850 and the “number of upregulated genes versus vehicle” value was determined as 1121.
